Assay results: ChEMBL document CHEMBL4680221, “Discovery of pyrazole derivatives as cellular active inhibitors of histone lysine specific demethylase 5B (KDM5B/JARID1B)” (Eur J Med Chem, 2020)
Active and inactive are the calls of the source. No cut-off for these calls is given here.

Columns and labels:
[1] = biological target: T1, Lysine-specific demethylase 4C (Homo sapiens) (UniProt Q9H3R0); assay: Inhibition of KDM4C (unknown origin) at 0.01 uM relative to control
T1 sequence (whole entry): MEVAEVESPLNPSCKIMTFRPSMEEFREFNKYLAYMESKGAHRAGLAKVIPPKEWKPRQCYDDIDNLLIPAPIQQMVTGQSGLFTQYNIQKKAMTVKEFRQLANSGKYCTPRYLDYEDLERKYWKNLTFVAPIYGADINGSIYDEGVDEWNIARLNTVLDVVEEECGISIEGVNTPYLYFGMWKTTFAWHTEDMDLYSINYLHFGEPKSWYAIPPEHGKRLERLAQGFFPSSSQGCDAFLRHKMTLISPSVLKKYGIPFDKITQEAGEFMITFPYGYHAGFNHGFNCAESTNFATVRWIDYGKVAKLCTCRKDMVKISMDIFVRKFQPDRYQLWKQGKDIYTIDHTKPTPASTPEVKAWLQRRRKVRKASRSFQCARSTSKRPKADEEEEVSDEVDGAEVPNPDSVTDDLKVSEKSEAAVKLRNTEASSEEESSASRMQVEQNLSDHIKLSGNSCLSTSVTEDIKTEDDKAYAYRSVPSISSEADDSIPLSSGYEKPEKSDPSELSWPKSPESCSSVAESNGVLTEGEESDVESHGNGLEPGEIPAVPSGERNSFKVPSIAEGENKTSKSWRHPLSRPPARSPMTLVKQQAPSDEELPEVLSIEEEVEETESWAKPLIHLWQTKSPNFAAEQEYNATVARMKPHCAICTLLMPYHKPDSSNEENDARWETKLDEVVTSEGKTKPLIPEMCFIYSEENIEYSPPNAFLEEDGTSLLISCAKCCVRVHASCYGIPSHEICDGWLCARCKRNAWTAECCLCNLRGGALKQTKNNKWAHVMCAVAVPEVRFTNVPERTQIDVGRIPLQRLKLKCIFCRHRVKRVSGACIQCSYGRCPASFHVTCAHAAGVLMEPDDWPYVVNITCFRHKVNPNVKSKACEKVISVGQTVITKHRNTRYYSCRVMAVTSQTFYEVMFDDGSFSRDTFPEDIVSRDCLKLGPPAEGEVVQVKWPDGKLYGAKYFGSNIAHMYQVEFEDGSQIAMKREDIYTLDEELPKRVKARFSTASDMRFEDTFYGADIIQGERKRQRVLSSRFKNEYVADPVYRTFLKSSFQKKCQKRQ

[2] = biological target: T1, Lysine-specific demethylase 4C (Homo sapiens); assay: Inhibition of KDM4C (unknown origin) at 0.25 uM relative to control
[3] = biological target: T2, Lysine-specific demethylase 5A (Homo sapiens, UniProt P29375); assay: Inhibition of KDM5A (unknown origin) at 0.25 uM relative to control
T2 sequence (P29375 whole entry): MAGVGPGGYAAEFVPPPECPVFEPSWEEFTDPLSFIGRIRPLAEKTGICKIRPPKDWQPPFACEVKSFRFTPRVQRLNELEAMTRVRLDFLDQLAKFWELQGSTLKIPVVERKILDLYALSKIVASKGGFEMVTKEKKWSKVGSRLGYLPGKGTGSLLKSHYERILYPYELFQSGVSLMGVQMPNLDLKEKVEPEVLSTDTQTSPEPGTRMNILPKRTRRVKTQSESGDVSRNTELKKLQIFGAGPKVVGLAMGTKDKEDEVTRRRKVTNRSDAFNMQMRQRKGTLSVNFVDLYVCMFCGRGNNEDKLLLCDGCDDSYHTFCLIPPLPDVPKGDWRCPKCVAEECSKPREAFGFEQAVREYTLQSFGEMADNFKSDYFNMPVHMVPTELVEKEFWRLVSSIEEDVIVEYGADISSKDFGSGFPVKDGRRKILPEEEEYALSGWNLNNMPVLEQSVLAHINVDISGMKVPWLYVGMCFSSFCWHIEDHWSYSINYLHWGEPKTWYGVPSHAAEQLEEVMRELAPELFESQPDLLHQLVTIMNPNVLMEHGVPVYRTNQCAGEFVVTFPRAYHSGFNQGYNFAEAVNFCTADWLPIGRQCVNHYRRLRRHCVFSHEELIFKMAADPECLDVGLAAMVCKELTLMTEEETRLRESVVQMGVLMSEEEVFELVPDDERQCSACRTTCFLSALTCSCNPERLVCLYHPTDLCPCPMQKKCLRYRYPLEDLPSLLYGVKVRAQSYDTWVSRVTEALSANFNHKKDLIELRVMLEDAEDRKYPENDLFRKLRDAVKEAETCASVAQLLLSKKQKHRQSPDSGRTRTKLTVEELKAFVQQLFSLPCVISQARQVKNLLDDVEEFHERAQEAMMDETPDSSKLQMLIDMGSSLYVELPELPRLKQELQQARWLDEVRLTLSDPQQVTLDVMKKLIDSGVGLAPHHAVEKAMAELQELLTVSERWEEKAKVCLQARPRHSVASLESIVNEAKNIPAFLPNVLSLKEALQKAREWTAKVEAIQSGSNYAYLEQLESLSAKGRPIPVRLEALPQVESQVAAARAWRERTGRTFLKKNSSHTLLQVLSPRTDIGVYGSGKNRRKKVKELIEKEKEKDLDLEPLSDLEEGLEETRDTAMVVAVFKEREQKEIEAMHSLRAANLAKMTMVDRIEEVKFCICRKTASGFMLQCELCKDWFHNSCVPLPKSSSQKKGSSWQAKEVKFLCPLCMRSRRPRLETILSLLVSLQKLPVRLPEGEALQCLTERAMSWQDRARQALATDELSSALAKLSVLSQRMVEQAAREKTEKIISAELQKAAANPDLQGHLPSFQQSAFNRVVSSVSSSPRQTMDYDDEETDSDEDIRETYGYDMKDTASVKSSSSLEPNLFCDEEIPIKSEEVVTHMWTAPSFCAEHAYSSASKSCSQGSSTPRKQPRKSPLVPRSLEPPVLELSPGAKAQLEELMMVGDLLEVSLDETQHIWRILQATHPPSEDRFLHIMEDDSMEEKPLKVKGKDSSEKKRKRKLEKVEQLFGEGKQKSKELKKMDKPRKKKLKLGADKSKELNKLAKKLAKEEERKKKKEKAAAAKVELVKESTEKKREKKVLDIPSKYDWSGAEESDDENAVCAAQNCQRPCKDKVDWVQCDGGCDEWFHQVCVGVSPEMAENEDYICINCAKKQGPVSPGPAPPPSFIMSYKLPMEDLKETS

[4] = biological target: Lysine-specific demethylase 5C (Homo sapiens, UniProt P41229); assay: Inhibition of KDM5C (unknown origin) at 0.01 uM relative to control
Chain of Lysine-specific demethylase 5C (P41229 whole entry): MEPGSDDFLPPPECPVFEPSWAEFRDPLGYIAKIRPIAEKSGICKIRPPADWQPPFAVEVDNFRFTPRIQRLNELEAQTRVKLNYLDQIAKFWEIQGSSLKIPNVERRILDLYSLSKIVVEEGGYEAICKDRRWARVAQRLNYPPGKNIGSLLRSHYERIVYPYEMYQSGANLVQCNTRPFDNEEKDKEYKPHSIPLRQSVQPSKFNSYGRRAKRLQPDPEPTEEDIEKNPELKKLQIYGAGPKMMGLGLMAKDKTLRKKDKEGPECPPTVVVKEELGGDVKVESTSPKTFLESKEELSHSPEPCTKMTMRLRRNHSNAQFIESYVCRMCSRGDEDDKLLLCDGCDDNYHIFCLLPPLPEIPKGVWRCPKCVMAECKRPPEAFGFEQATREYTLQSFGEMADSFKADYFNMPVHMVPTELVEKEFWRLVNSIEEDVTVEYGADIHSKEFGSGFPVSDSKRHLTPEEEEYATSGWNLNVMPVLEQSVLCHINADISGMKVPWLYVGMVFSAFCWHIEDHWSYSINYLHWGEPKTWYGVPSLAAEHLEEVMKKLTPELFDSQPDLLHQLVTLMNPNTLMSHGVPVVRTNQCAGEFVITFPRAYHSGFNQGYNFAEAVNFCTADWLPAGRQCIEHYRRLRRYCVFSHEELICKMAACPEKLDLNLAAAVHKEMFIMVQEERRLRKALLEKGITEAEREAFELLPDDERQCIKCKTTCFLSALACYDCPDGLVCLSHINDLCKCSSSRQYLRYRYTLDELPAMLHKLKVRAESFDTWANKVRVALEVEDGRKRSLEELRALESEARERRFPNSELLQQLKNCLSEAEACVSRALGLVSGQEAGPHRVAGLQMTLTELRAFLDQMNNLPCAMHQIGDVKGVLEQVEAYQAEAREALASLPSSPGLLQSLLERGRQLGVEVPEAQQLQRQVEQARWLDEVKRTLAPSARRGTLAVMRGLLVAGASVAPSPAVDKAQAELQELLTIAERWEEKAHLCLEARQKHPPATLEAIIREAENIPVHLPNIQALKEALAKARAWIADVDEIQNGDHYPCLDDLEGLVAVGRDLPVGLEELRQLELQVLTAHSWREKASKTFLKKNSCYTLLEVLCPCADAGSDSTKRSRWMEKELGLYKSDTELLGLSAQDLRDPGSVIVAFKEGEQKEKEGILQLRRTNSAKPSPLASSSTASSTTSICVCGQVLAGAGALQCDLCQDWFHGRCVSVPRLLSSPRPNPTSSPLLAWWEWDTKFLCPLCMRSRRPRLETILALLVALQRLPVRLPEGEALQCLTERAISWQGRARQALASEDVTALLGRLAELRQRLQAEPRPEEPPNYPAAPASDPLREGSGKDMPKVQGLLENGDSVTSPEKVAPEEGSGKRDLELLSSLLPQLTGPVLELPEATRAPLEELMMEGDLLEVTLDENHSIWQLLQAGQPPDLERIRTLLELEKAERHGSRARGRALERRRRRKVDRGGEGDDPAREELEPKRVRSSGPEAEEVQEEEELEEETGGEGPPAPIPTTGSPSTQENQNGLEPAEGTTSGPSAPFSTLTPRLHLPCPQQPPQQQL

[5] = biological target: T3, Lysine-specific demethylase 4A (Homo sapiens, UniProt O75164); assay: Inhibition of KDM4A (unknown origin)
T3 sequence (O75164 whole entry): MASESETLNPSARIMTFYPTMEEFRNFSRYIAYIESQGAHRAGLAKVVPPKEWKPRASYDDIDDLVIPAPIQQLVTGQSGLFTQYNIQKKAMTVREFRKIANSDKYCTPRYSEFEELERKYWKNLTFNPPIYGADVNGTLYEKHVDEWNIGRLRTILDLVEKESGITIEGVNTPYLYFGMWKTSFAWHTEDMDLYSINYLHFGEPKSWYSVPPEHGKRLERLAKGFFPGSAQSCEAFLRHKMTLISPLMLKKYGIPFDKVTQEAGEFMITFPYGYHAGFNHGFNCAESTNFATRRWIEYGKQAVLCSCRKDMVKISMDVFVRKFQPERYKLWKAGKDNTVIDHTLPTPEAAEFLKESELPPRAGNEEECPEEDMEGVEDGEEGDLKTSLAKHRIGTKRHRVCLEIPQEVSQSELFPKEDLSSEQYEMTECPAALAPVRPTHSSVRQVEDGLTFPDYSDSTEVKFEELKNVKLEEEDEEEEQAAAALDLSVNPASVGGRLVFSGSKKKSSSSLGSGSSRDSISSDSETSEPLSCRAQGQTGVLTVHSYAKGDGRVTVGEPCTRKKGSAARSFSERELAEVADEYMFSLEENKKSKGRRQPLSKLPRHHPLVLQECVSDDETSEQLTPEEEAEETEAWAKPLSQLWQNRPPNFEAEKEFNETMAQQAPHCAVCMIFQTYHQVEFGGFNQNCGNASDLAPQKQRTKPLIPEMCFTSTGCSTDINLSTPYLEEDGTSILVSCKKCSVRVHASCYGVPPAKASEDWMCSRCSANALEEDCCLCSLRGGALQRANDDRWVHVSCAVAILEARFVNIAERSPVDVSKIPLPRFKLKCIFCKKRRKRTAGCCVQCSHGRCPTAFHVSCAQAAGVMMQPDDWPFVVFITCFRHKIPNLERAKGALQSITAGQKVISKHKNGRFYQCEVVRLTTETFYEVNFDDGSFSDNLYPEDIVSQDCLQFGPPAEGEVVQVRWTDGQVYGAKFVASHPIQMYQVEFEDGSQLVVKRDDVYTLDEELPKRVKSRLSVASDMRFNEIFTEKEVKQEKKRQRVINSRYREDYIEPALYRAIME

[6] = biological target: T2, Lysine-specific demethylase 5A; assay: Inhibition of KDM5A (unknown origin)
[7] = biological target: Lysine-specific demethylase 6B (Homo sapiens, UniProt O15054); assay: Inhibition of KDM6B (unknown origin)
Chain of Lysine-specific demethylase 6B (O15054 whole entry): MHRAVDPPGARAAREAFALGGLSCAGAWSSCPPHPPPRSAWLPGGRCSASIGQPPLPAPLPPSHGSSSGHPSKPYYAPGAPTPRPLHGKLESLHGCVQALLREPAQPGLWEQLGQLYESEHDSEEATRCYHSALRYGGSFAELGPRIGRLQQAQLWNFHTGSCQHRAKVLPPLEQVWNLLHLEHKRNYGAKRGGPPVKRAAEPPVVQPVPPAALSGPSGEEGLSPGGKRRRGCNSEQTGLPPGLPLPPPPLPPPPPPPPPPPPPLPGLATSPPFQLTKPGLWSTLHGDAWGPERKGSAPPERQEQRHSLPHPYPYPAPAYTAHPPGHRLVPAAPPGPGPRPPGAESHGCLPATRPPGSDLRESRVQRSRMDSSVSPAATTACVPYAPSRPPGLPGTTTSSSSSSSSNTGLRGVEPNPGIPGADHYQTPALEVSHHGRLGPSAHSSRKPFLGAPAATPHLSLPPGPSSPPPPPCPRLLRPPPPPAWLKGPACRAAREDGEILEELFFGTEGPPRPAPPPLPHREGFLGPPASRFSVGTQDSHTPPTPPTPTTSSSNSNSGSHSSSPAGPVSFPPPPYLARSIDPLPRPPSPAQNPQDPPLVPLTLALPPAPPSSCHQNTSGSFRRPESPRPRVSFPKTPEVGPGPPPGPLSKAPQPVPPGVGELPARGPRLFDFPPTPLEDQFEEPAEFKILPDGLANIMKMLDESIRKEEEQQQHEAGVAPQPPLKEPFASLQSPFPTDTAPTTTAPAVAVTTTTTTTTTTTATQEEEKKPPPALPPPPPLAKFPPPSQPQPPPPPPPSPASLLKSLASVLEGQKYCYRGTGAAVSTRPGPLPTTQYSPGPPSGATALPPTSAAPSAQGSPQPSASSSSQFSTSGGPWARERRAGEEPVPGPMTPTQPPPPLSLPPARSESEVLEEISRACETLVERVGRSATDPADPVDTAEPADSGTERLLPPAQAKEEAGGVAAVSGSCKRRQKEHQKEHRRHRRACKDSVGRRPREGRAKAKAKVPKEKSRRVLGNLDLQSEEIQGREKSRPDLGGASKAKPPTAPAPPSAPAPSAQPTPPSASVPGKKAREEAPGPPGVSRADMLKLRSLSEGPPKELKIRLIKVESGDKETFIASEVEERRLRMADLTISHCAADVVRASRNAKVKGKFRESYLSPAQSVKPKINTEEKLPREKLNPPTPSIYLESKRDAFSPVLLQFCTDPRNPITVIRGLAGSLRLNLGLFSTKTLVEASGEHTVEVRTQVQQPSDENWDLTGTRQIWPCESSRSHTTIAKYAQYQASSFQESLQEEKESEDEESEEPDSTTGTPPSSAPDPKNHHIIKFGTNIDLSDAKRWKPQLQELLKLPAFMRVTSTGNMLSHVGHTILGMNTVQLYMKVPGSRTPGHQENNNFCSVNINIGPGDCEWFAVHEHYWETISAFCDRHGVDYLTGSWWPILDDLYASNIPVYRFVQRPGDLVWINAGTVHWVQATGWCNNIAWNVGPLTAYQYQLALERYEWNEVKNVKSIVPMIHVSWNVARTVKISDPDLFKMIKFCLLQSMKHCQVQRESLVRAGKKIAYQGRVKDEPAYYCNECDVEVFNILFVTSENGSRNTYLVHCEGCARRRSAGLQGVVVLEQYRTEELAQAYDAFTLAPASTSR

[8] = biological target: Lysine-specific demethylase 5B (Homo sapiens, UniProt Q9UGL1); assay: Inhibition of KDM5B in human MKN-45 cells assessed as increase in H3K4me1 accumulation at 0.5 to 20 uM measured after 5 days by Western blot analysis; format: cell-based; conditions: dose 0.5-20 µM, time 5.0 day
Summary of the method: (§1)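 MKN45 cells were treated for 5 days and lysed in RIPA buffer. About 30 µg protein was run on 10% SDS-PAGE and transferred to 0.2 µm nitrocellulose, then blocked with 5% milk in PBS for 2 h. Blots were probed for histone methylation marks with histone 3 as loading control and detected by ECL.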

MKN-45 [9] = assay: Inhibition of KDM4 in human MKN-45 cells assessed as increase in H3K9me2 accumulation at 0.5 to 20 uM measured after 5 days by Western blot analysis; format: cell-based; conditions: dose 0.5-20 µM, time 5.0 day; summary of the method: as §1
MKN-45 [10] = assay: Antiproliferative activity against human MKN-45 cells assessed as reduction in cell proliferation measured after 4 days by MTS assay; format: functional, cell-based; conditions: MKN-45, 96 h
Summary of the method: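 MKN45 cells were seeded at 3×10^3 cells per well and treated for 4 or 6 days, as indicated. Proliferation was read by MTS assay and IC50 derived. Three independent experiments, mean ± SD.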

MKN-45 [11] = assay: Inhibition of colony formation in human MKN-45 cells measured after 10 days by crystal violet staining based microscopic analysis; format: functional, cell-based; conditions: time 10.0 day
Summary of the method: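 1000 MKN45 cells were seeded in 6-well plates and treated. The medium was then replaced and cells were cultured another 10 days. Colonies were fixed with cold methanol, stained with crystal violet and photographed under a microscope.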

- inhibition [1]: 3.52%
- inhibition [2]: 39.4%
- inhibition [3]: 62.4%
- inhibition [4]: 16.4%
- IC50 [5]: 0.954 µM
- IC50 [6]: 0.0249 µM
- IC50 [7]: > 1 µM
- inhibition [8]: inactive
- IC50 (MKN-45 [10]): 26.7 µM
SMILES: COc1ccc(-n2cc(C(=O)NCC(C)(C)N3CCOCC3)c(-c3ccccc3)n2)cc1
- inhibition (MKN-45 [9]): inactive
- inhibition (MKN-45 [11]): Active
